Experimental data as given in PMC11831629 (The Journal of International Medical Research, 2025).
Bridge positions count the residues as written; N and C are the ends. Square brackets hold non-standard residues; d marks the D form. Peptide text beside a SMILES is read from it. * marks the point of attachment. X1 = CC[C@H](C)CCCCC(=O)*; Dab = NCC[C@H](N)C(=O)O

Experiments:
[1] = assay type: in vivo, human
Summary of the method: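 Elderly ICU patients without prior renal failure, AKI, RRT or ECMO received iv test compound for more than 3 days. AKI was a creatinine rise of more than 50% from baseline. Trough and peak plasma levels were measured by HPLC-MS/MS after at least six doses. AUCss,24h and Css,avg were derived with first-order elimination equations. ROC analysis gave sensitivity and specificity for AKI prediction.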

[2] = multicenter study; cited from earlier work
[3] = ROC curve analysis, critically ill elderly patients, 28 AKI vs 30 non-AKI

## CC[C@H](C)CCCCC(=O)N[C@@H](CCN)C(=O)N[C@H](C(=O)N[C@@H](CCN)C(=O)N[C@H]1CCNC(=O)[C@H]([C@@H](C)O)NC(=O)[C@H](CCN)NC(=O)[C@H](CCN)NC(=O)[C@H](CC(C)C)NC(=O)[C@@H](Cc2ccccc2)NC(=O)[C@H](CCN)NC1=O)[C@@H](C)O [polymyxin B] (X1-[Dab]T[Dab][Dab][Dab][dF]L[Dab][Dab]T; lactam 4-C)
[1]; 95% CI 0.579-0.847
  area under the ROC curve of Css,avg for prediction of PB-AKI: 0.713
[1]; 95% CI 0.661-0.910
  area under the ROC curve of Cmin for prediction of PB-AKI: 0.786
[1]; [3]
  cutoff value for Cmin for predicting AKI: 2940 ng/mL
  cutoff value for Css,avg for predicting AKI: 4140 ng/mL
[1]; cutoff 2.94 mg/L
  sensitivity of Cmin cutoff for prediction of PB-AKI: 78.57%
  specificity of Cmin cutoff for prediction of PB-AKI: 80.00%
[1]; cutoff 4.14 mg/L
  sensitivity of Css,avg cutoff for prediction of PB-AKI: 82.14
  specificity of Css,avg cutoff for prediction of PB-AKI: 53.33%
[2]
  mortality rate of patients with PB-associated AKI higher than that of patients without AKI: 17%
